# Data: paper PMC11890989 (Zoological Research, 2025)
# “Also recorded” adds a separate entry of the source.
# Key:
# [1] = system: AjTRHR; assay: Intracellular Ca2+ mobilization; format: cell-based, Apostichopus japonicus; details: negative control, reverse sequence of AjTRH7; Supplementary Figure S3B
# In short: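 HEK293T cells were grown in DMEM with 10% FBS at 37°C and 5% CO2. At ~70% confluence they were transfected by lipofection with receptor-pcDNA3.1(+). Cells were loaded with 3 μmol/L Fura-2/AM for 30 min, then stimulated with peptide. Test peptides spanned 10−9–10−5 mol/L, with reversed-sequence peptide or empty-vector cells as negative controls. Fluorescence was read on a plate reader. Experiments were repeated independently at least three times.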
# [2] = system: AjCCKP1; assay: In vivo relative AjCCKP1 expression in intestine, RT-qPCR; parameters: species or system Apostichopus japonicus; details: AjTRH7 0.05 mg/mL (LTG) injection; F(2,10)=8.091, P<0.05; Figure 7B
# [3] = system: AjTRHR; assay: cAMP content; format: cell-based, Apostichopus japonicus; details: 10^−9–10^−5 mol/L, 30 min; HEK293T, AjTRHR-pcDNA3.1(+); Figure 4C (AjTRH7), Figure 6A (AjTRH1)
# In short: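 HEK293T cells transfected with AjTRHR-pcDNA3.1(+) or empty pcDNA3.1(+) were exposed to gradient-diluted peptide (10^−9–10^−5 mol/L) for 30 min. Cells were then washed twice in PBS and lysed, and intracellular cAMP was quantified with a commercial cAMP assay kit.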
# [4] = system: AjTRHR; assay: ERK1/2 phosphorylation; format: cell-based, Apostichopus japonicus; details: AjTRH7 10^−6 mol/L
# In short: (§1)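 HEK293T cells (DMEM, 10% FBS, 37°C, 5% CO2) were transfected at ~70% confluence with AjTRHR-pcDNA3.1(+) or empty vector using Lipofectamine 2000. Receptor cells received 10^−6 mol/L peptide for 0, 5, 15, 30, 45 or 60 min at 37°C. Lysate protein was BCA-normalised, run on 10% SDS-PAGE, blotted to PVDF and probed for pERK1/2 (1:2 000) and total ERK1/2 (1:1 000). Bands were ECL-detected and densitometry expressed as pERK/tERK; six repetitions, mean+SEM.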
# [5] = system: Apostichopus japonicus; assay: In vivo feed intake rate; details: AjTRH1/AjTRH7 injection, A. japonicus
# In short: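 Sub-adult sea cucumbers (~30 g) were held in UV-sterilised filtered seawater at 18–20°C, 32 ppt and 12:12 h light/dark. They were fed ad libitum each morning with commercial feed mixed 1:3 with sea mud. Six groups were set up, each in five tanks of six animals. Test peptide in sterile seawater (0.5 or 0.05 mg/mL) or seawater alone was injected at 0.1% (v/w) via the mouth into the coelom at noon every two days, for over 25 days. Uneaten food was collected daily, dried and weighed. FI was calculated per a prior method, and tank was a random factor in linear mixed models with Tukey tests.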
# [6] = system: AjTRHR; assay: Ligand binding assays / receptor activation summary; format: cell-based, Apostichopus japonicus; details: for agonism at AjTRHR: bioinformatics and ligand-binding assays, cAMP/PKA-ERK/MAPK cascade and possibly Ca^2+-dependent pathway
# [7] = system: Apostichopus japonicus; assay: In vivo weight gain rate; details: 0.05 mg/mL (LTG) vs 0.5 mg/mL (HTG) AjTRH7
# In short: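 Sub-adult sea cucumbers (30±5.8 g) were kept in filtered UV-sterilised seawater (18–20°C, 32 ppt, 12:12 h light/dark), six per tank and five tanks per group (30 per group), fed ad libitum each morning (commercial feed:sea mud 1:3). Peptide in sterile seawater at 0.5 or 0.05 mg/mL, or seawater alone, was injected orally into the coelom at 0.1% (v/w) every two days at noon for over 25 days. Body weight was taken at start and end to derive WGR. Analysis used linear mixed models with tank as random factor and Tukey tests.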
# [8] = system: HEK293T cells transfected with empty pcDNA 3.1(+) vector; assay: ERK1/2 phosphorylation, empty pcDNA 3.1; format: cell-based, human; details: AjTRH7 10^−5 mol/L, negative control, Figure 4E
# In short: as §1
# [9] = system: AjCCKP1; assay: In vivo relative AjCCKP1 expression in circumoral nerve ring; parameters: species or system Apostichopus japonicus; details: AjTRH7 0.5 mg/mL (HTG) injection; F(2,10)=6.852, P<0.05; Figure 7A
# [10] = system: AjTRHR; assay: SRE-Luc reporter assay; format: cell-based, Apostichopus japonicus; details: 10^-9-10^-5 mol/L; HEK293T expressing AjTRHR; Supplementary Figure S6
# [11] = system: rats; details: obese rats, prolonged TRH administration; ref Al-Arabi & Andrews, 2006; cited from earlier work
# [12] = system: rodents, such as rats and squirrels; details: ref Al-Arabi & Andrews, 2006, Frare et al., 2021, Puga et al., 2016, Schuhler et al., 2007, Schwartz et al., 2013, Steward et al., 2003; cited from earlier work
substance,measurement,setting,value
EWFKWPSGPLQ,Ca2+ response to reverse peptide sequence,[1],no observable responses
pQLPGSPWKFWE [AjTRH7],AjCCKP1 expression in intestine,[2],significantly up-regulated
same,cAMP accumulation,[3],cAMP accumulation
same,p-ERK1/2 activity at 15 min,"[4]; 15 min, 37°C, mean±SEM (n=6), F(5,10)=5.563, P<0.05, Figure 4E",markedly increased
same,p-ERK1/2 activity at 30 min,"[4]; 30 min, 37°C, mean±SEM (n=6), F(5,10)=5.563, P<0.05, Figure 4E",markedly increased
same,p-ERK1/2 after the peak,"[4]; after 15 min peak, up to 60 min",subsequently returning to baseline levels
same,food intake (summary),[5],inhibited food intake
same,agonism at AjTRHR,[6],acts as an agonist for AjTRHR
same,"inhibitory effect, LTG compared with HTG (WGR context)",[7],stronger inhibitory effect in the LTG group than in the HTG group
same,p-ERK1/2 response in empty vector cells,[8],no significant responses
same,AjCCKP1 expression in CNR,[9],significantly up-regulated
pQYFA [AjTRH1],cAMP accumulation,[3],cAMP accumulation
same,food intake (summary),[5],inhibited food intake
same,agonism at AjTRHR,[6],activates AjTRHR by increasing cAMP levels
same,binding to AjTRHR,[6]; inferred from receptor assays in HEK293T cells expressing AjTRHR,binds to AjTRHR
same,Ca2+ mobilization (SRE-driven luciferase activity),[10],no Ca^2+ mobilization was observed; also recorded: does not induce significant Ca^2+ influx
thyrotropin-releasing hormone [TRH],body weight,[11],reduced body weight
same,food intake,[11],suppress food intake
same,resting metabolic rate,[11],elevate resting metabolic rates
same,feeding motivation and feeding behavior,[12],suppress feeding motivation and inhibit feeding behavior
